Measured values from article PMC5771863 (Anesthesiology, 2018).

Experiments:
Type in all cases: cell-based
[1] = molecular target: wild-type α1β3γ2L GABAA receptors (Homo sapiens, UniProt P14867+P28472); settings: […] ETO, 5 μM PRO, […] ALX (2 x EC50 tadpole LoRR)
[2] = molecular target: T1, α1β3L297Cγ2L GABAA receptors (Homo sapiens, UniProt P14867+P28472, L322C); assay: Substituted cysteine modification-protection; settings: pCMBS + maximal GABA
[3] = molecular target: T2, α1β3F293Cγ2L GABAA receptors (Homo sapiens, UniProt P14867+P28472, F318C); assay: Substituted cysteine modification-protection; settings: pCMBS + maximal GABA, initial concentrations, 10 μM ALX
[4] = molecular target: β3 subunits with Y284C mutations co-expressed with α1 and γ2L (Homo sapiens, UniProt P14867+P28472, Y309C); assay: GABA-activated currents, two-electrode voltage clamp in Xenopus oocytes; settings: β3Y284C co-expressed with α1 and γ2L in Xenopus oocytes
Outline: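 Human α1 and γ2L were co-expressed with mutant β3 from mRNA (1:1:5, ~50 ng per oocyte) over 48 to 72 hours at 17 °C in ND96. […] A current of ≥ 0.5 μA was required for further experiments.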

[5] = molecular target: T2, α1β3F293Cγ2L GABAA receptors; settings: control modification conditions
[6] = molecular target: T2, α1β3F293Cγ2L GABAA receptors; assay: Functional effect of pCMBS exposure
[7] = molecular target: α1β3M283Cγ2L GABAA receptors (Homo sapiens, UniProt P14867+P28472, M308C); assay: Functional effect of pCMBS exposure
[8] = molecular target: α1β3T266Cγ2L GABAA receptors (Homo sapiens, UniProt P14867+P28472, T291C); assay: Functional effect of pCMBS exposure
[9] = molecular target: α1β3T262Cγ2L GABAA receptors (Homo sapiens, UniProt P14867+P28472, T287C); assay: Functional effect of pCMBS exposure
[10] = molecular target: α1β3F289Cγ2L GABAA receptors (Homo sapiens, UniProt P14867+P28472, F314C); assay: Functional effect of pCMBS exposure
[11] = molecular target: α1β3E298Cγ2L GABAA receptors (Homo sapiens, UniProt P14867+P28472, E323C); assay: Functional effect of pCMBS exposure
[12] = molecular target: T3, α1β3F301Cγ2L GABAA receptors (Homo sapiens, UniProt P14867+P28472, F326C); assay: Functional effect of pCMBS exposure
[13] = molecular target: α1β3M286Cγ2L GABAA receptors (Homo sapiens, UniProt P14867+P28472, M311C); assay: Functional effect of pCMBS exposure
[14] = molecular target: T1, α1β3L297Cγ2L GABAA receptors; assay: Functional effect of pCMBS exposure
[15] = molecular target: α1β3G287Cγ2L GABAA receptors (Homo sapiens, UniProt P14867+P28472, G312C); assay: Functional effect of pCMBS exposure
[16] = molecular target: T4, α1β3V290Cγ2L GABAA receptors (Homo sapiens, UniProt P14867+P28472, V315C); assay: Functional effect of pCMBS exposure
[17] = molecular target: α1β3γ2L GABAA receptors (wild-type) (Homo sapiens, UniProt P14867+P28472); assay: Functional effect of pCMBS exposure
[18] = molecular target: T4, α1β3V290Cγ2L GABAA receptors
[19] = molecular target: T3, α1β3F301Cγ2L GABAA receptors; assay: Substituted cysteine modification-protection; settings: pCMBS + maximal GABA, 10 to 20 μM ALX, 10 to 20 μM ETO
[20] = molecular target: α1T237Cβ3γ2L GABAA receptors (Homo sapiens, UniProt P14867+P28472, T264C); assay: Substituted cysteine modification-protection; settings: 10 μM ALX, 10 μM ETO
[21] = molecular target: GABAA receptors with α1Q242C mutation (Homo sapiens, UniProt P14867+P28472, Q269C); assay: Receptor sensitivity to anesthetics; settings: authors' unpublished data
[22] = low concentrations of anesthetics

T2 sequence (P14867 28-456): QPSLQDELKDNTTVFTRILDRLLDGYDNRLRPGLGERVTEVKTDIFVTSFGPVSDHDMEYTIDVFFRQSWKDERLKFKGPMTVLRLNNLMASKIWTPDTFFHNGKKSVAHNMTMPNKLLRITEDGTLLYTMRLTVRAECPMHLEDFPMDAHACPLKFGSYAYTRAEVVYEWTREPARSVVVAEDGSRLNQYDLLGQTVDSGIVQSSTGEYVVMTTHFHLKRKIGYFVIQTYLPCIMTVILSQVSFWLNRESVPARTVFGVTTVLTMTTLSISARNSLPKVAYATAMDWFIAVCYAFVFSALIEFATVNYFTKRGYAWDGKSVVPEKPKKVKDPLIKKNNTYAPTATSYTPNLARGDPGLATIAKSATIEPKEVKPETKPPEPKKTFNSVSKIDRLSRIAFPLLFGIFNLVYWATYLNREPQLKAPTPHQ
T2 sequence (P28472 26-473 F318C): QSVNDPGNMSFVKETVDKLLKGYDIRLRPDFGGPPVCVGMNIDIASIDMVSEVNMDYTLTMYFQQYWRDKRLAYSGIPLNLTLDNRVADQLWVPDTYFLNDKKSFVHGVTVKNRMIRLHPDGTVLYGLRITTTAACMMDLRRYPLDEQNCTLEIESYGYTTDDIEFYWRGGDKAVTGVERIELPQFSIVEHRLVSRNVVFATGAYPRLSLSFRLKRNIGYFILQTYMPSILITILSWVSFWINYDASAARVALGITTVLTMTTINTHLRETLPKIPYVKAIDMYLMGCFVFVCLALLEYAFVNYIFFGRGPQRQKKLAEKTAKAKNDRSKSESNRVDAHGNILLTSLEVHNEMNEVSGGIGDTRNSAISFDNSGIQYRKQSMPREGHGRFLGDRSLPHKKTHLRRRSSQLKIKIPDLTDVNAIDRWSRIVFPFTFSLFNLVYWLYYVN
T2 sequence (P18507 40-475 partner): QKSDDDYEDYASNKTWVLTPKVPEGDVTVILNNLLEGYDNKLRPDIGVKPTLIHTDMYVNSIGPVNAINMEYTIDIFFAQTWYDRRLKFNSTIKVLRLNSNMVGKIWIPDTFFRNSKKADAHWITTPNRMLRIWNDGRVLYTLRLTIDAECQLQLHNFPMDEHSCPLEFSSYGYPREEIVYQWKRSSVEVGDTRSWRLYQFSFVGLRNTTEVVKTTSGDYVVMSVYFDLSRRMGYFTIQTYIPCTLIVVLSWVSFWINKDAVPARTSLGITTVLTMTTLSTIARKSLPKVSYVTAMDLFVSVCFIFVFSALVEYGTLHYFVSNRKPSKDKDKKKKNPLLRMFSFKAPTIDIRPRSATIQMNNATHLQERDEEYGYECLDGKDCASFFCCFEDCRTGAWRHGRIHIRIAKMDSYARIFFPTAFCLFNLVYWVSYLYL
T1 sequence (P14867 28-456): as the sequence (P14867 28-456) above
T1 sequence (P28472 26-473 L322C): as the sequence (P28472 26-473 F318C) above, with C293F, L297C counted along it
T1 sequence (P18507 40-475 partner): as the sequence (P18507 40-475 partner) above
T4 sequence (P14867 28-456, stated change not applied): as the sequence (P14867 28-456) above
T4 sequence (P28472 26-473 V315C): as the sequence (P28472 26-473 F318C) above, with V290C, C293F counted along it
T4 sequence (P18507 40-475 partner): as the sequence (P18507 40-475 partner) above

Q: What does the source list for CC(C)c1cccc(C(C)C)c1O [PRO, 2,6-diisopropylphenol]?
A: enhancement of gating of receptors activated with EC5 GABA [1]: similarly enhance; effect on apparent rate of pCMBS modification [2, 22]: unaffected; effect on apparent rate of pCMBS modification [3]: accelerated

Q: How did the GABA-activated currents [4] turn out when NCCCC(=O)O [GABA, γ-Aminobutyric acid] was run?
A: No GABA-activated currents were detected

Q: What about the “fraction of receptors activated by maximal GABA” value [5] of the same compound?
A: about 16%

Q: How did the “Maximal Effect of pCMBS Modification (range): ↑ lo/hi GABA response” value (“Maximal Effect … ↑ lo/hi GABA response” for short) [6] turn out when O=S(=O)([O-])c1cc[c]([Hg][Cl])cc1.[Na+] [pCMBS, Para-chloromercuribenzenesulfonic acid sodium salt] was run?
A: ↑ lo/hi GABA response (2.6 to 4.3-fold)

Q: And the “Maximal Effect of pCMBS Modification (range)” value [7]?
A: No effect

Q: And the “Maximal Effect … ↑ lo/hi GABA response” value [8]?
A: ↑ lo/hi GABA response (10 to 13-fold)

Q: And the “Maximal Effect of pCMBS Modification (range): Reduce max current” value [9]?
A: Reduce max current (95–99%)

Q: And the “effect of pCMBS exposure on activation by GABA” value ([9]; low and high GABA)?
A: similarly reduced activation by both low and high GABA

Q: And the “Maximal Effect … ↑ lo/hi GABA response” value [10]?
A: ↑ lo/hi GABA response (2.8 to 4.0-fold)

Q: And the “Maximal Effect … ↑ lo/hi GABA response” value [11]?
A: ↑ lo/hi GABA response (3.5 to 5.5-fold)

Q: What about the “Maximal Effect … ↑ lo/hi GABA response” value [12] of the same compound?
A: ↑ lo/hi GABA response (3.8 to 4.9-fold)

Q: And the “Maximal Effect … ↑ lo/hi GABA response” value [13]?
A: ↑ lo/hi GABA response (5.8 to 7.8-fold)

Q: What about the “Maximal Effect … ↑ lo/hi GABA response” value [14] of the same compound?
A: ↑ lo/hi GABA response (5.5 to 7.2-fold)

Q: What about the “Maximal Effect … ↑ lo/hi GABA response” value [15] of the same compound?
A: ↑ lo/hi GABA response (2.3 to 3.5-fold)

Q: What about the “Maximal Effect … ↑ lo/hi GABA response” value [16] of the same compound?
A: ↑ lo/hi GABA response (2.3 to 3.1-fold)

Q: And the “Maximal Effect of pCMBS Modification (range)” value [17]?
A: No effect

Q: What about the “effect of pCMBS exposure on receptor function” value ([17]; pCMBS at 1 mM for 60 s) of the same compound?
A: unaffected

Q: With C=CCC1(c2cccc(C3(C(F)(F)F)N=N3)c2)C(=O)NC(=O)N(C)C1=O (stereo not drawn) [mTFD-MPAB, R-allyl-m-trifluoromethyl-mephobarbital] as the compound, how does the “effect on apparent rate of pCMBS modification” value (“effect on apparent rate” below) [18] read?
A: unaffected

Q: CCOC(=O)c1cncn1[C@H](C)c1ccccc1 [ETO, R-Etomidate] was tested. Which “enhancement of gating of receptors activated with EC5 GABA” value [1] did it give?
A: similarly enhance

Q: What about the “effect on apparent rate” value [19] of the same compound?
A: unaffected

Q: What about the “effect on apparent rate” value ([2]; 50 μM ALX vs. 50 μM ETO) of the same compound?
A: inhibition by ALX, but not ETO

Q: And the “effect on apparent rate” value [2, 22]?
A: unaffected

Q: And the “effect on apparent rate” value [3]?
A: accelerated

Q: And the “effect on pCMBS modification rates” value [20]?
A: inhibited modification

Q: What about the “receptor sensitivity to anesthetic” value [21] of the same compound?
A: insensitivity to ALX, but not to ETO
